{"source": "ChEMBL document CHEMBL1671864", "about": "“First assessment in humans of the safety, tolerability, pharmacokinetics, and ex vivo pharmacodynamic antimalarial activity of the new artemisinin derivative artemisone” (Antimicrob Agents Chemother, 2008)", "key": {"Plasma [1]": {"tested_on": "Plasma", "assay": "Cmax in healthy human plasma assessed as metabolite BAY 78-1788 Cmax at 80 mg, po administered as four 20 mg immediate release tablets daily for 3 days during 10 hrs overnight fasting state measured after 3 day", "assay_type": "ADME, organism-based", "parameters": "dose 80 mg, route oral", "details": "in vivo, 72 h", "in_short": "(§1)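 Healthy Caucasian males took tablets once daily for 3 days with 240 ml water after a 10-h fast. Heparinised blood was drawn predose and at 0.25–14 h after the first and last doses. Plasma parent drug and metabolites M1–M3 were measured by LC/MS-MS (MRM, deuterated internal standard). Noncompartmental analysis gave Cmax observed, t1/2 = 0.693/kel and MRT = AUMC/AUC. Values are geometric means.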"}, "Plasma [2]": {"tested_on": "Plasma", "assay": "AUC in healthy human plasma assessed as metabolite BAY 78-1788 AUC at 80 mg, po administered as four 20 mg immediate release tablets daily for 3 days during 10 hrs overnight fasting state measured after 1 day", "assay_type": "ADME, organism-based", "parameters": "dose 80 mg, time < 10 hr, route oral", "details": "in vivo", "in_short": "(§2)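 Healthy Caucasian male volunteers took 40 mg (two 20-mg IR tablets) or 80 mg (four tablets) orally once daily for 3 days, with 240 ml water after a 10-h fast. Plasma was sampled predose to 14 h after the first and last doses. M1/M2/M3 were quantified by LC/MS-MS MRM against a D4-labelled internal standard. Cmax was read from observed data and AUC by log-linear trapezoidal rule, noncompartmental, geometric means.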"}, "Plasma [3]": {"tested_on": "Plasma", "assay": "AUC in healthy human plasma assessed as metabolite BAY 78-1788 AUC at 80 mg, po administered as four 20 mg immediate release tablets daily for 3 days during 10 hrs overnight fasting state measured after 3 day", "assay_type": "ADME, organism-based", "parameters": "dose 80 mg, time < 10 hr, route oral", "details": "in vivo", "in_short": "as §2"}, "Plasma [4]": {"tested_on": "Plasma", "assay": "Tmax in healthy human plasma assessed as metabolite BAY 78-1788 Tmax at 80 mg, po administered as four 20 mg immediate release tablets daily for 3 days during 10 hrs overnight fasting state measured after 1 day", "assay_type": "ADME, organism-based", "details": "in vivo, 24 h", "in_short": "(§3)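 Healthy Caucasian men (8 active, 4 placebo per dose) dosed with tablets daily for 3 days after 10-h fast. Lithium-heparin plasma sampled predose and 0.25–14 h after day-1 and day-3 doses, stored frozen. Parent and M1–M3 quantified by LC/MS-MS in positive-ion MRM. Tmax taken directly from observed individual data.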"}, "Plasma [5]": {"tested_on": "Plasma", "assay": "Tmax in healthy human plasma assessed as metabolite BAY 78-1788 Tmax at 80 mg, po administered as four 20 mg immediate release tablets daily for 3 days during 10 hrs overnight fasting state measured after 3 day", "assay_type": "ADME, organism-based", "details": "in vivo, 72 h", "in_short": "as §3"}, "Plasma [6]": {"tested_on": "Plasma", "assay": "Half life in healthy human plasma assessed as metabolite BAY 78-1788 Half life at 80 mg, po administered as four 20 mg immediate release tablets daily for 3 days during 10 hrs overnight fasting state measured after 1 day", "assay_type": "ADME, organism-based", "details": "in vivo, 24 h", "in_short": "as §1"}, "Plasma [7]": {"tested_on": "Plasma", "assay": "Half life in healthy human plasma assessed as metabolite BAY 78-1788 Half life at 80 mg, po administered as four 20 mg immediate release tablets daily for 3 days during 10 hrs overnight fasting state measured after 3 day", "assay_type": "ADME, organism-based", "details": "in vivo, 72 h", "in_short": "as §1"}, "Plasma [8]": {"tested_on": "Plasma", "assay": "Cmax in healthy human plasma assessed as metabolite BAY 78-1788 Cmax at 80 mg, po administered as single ascending doses during 10 hrs overnight fasting state", "assay_type": "ADME, organism-based", "parameters": "dose 80 mg, route oral", "details": "in vivo", "in_short": "(§4)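 Healthy Caucasian male volunteers, single oral dose with 240 ml water after a 10-h overnight fast. Heparinised venous blood was drawn predose and at 0.25–14 h. Plasma was stored frozen. Parent drug and metabolites M1–M3 were measured by LC/MS-MS (MRM, deuterated internal standard). Noncompartmental analysis gave Cmax observed, t1/2 = 0.693/kel (terminal regression) and MRT = AUMC/AUC. Values are geometric means.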"}, "Plasma [9]": {"tested_on": "Plasma", "assay": "AUC (0 to infinity) in healthy human plasma assessed as metabolite BAY 78-1788 AUC (0 to infinity) at 80 mg, po administered as single ascending doses during 10 hrs overnight fasting state", "assay_type": "ADME, organism-based", "parameters": "dose 80 mg, time infinity, route oral", "details": "in vivo", "in_short": "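Healthy Caucasian male volunteers, single oral dose of 80 mg as four 20-mg immediate-release tablets, taken with 240 ml water after a 10-h overnight fast. Lithium-heparin venous blood was drawn predose and at 0.25–14 h, and plasma was stored frozen. Metabolites M1/M2/M3 were measured by LC/MS-MS (positive-ion MRM, deuterated internal standard). Noncompartmental analysis, AUC by log-linear trapezoidal rule extrapolated to infinity (Clast/kel), geometric means.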"}, "Plasma [10]": {"tested_on": "Plasma", "assay": "Half-life in healthy human plasma assessed as metabolite BAY 78-1788 half-life at 80 mg, po administered as single ascending doses during 10 hrs overnight fasting state", "assay_type": "ADME, organism-based", "details": "in vivo", "in_short": "as §4"}, "Plasma [11]": {"tested_on": "Plasma", "assay": "Ratio of AUC (0 to infinity) for metabolite BAY 78-1788 to AUC (0 to infinity) for compound in healthy human plasma at 40 mg, po administered as single dose for 3 days measured after 1 day", "assay_type": "ADME, organism-based", "details": "in vivo, 24 h", "in_short": "(§5)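 Healthy Caucasian men (8 active, 4 placebo per dose) dosed with tablets daily for 3 days after 10-h fast. Plasma sampled 0.25–14 h after first and last doses. Parent and metabolites M1–M3 measured by LC/MS-MS (200 µl plasma). Metabolic ratio is metabolite AUC0-∞ divided by parent AUC0-∞ (log-linear trapezoidal, extrapolated by last concentration/kel). First vs third dose compared by paired t test.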"}, "Plasma [12]": {"tested_on": "Plasma", "assay": "Ratio of AUC (0 to infinity) for metabolite BAY 78-1788 to AUC (0 to infinity) for compound in healthy human plasma at 40 mg, po administered as single dose for 3 days measured after 3 days", "assay_type": "ADME, organism-based", "details": "in vivo, 72 h", "in_short": "as §5"}, "Plasma [13]": {"tested_on": "Plasma", "assay": "Ratio of AUC (0 to infinity) for metabolite BAY 78-1788 to AUC (0 to infinity) for compound in healthy human plasma at 80 mg, po administered as single dose for 3 days measured after 1 day", "assay_type": "ADME, organism-based", "details": "in vivo, 24 h", "in_short": "as §5"}, "Plasma [14]": {"tested_on": "Plasma", "assay": "Ratio of AUC (0 to infinity) for metabolite BAY 78-1788 to AUC (0 to infinity) for compound in healthy human plasma at 80 mg, po administered as single dose for 3 days measured after 3 days", "assay_type": "ADME, organism-based", "details": "in vivo, 72 h", "in_short": "as §5"}, "Plasmodium falciparum": {"tested_on": "Plasmodium falciparum", "assay": "Antimalarial activity against Plasmodium falciparum K1 in human plasma assessed as inhibition of hypoxanthine uptake by intraerythrocytic malaria parasites by hypoxanthine incorporation assay", "assay_type": "functional, organism-based", "in_short": "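K1 or TM90-C2A parasites were sorbitol-synchronized and cultured in RPMI 1640. Drug was diluted in drug-free human serum (0.04–40 ng/ml) or subject plasma was diluted twofold (8–8,192). Parasites were added at 2% hematocrit, 1% parasitemia (>95% rings), and [3H]hypoxanthine uptake was measured over 48 h. IC50 or ID50 came from concentration or dilution-response curves. Equivalent concentration = ID50 × IC50.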"}, "Plasma [15]": {"tested_on": "Plasma", "assay": "Cmax in healthy human plasma assessed as metabolite BAY 78-1788 Cmax at 40 mg, po administered as two 20 mg immediate release tablets daily for 3 days during 10 hrs overnight fasting state measured after 1 day", "assay_type": "ADME, organism-based", "parameters": "dose 40 mg, route oral", "details": "in vivo, 24 h", "in_short": "as §2"}, "Plasma [16]": {"tested_on": "Plasma", "assay": "Cmax in healthy human plasma assessed as metabolite BAY 78-1788 Cmax at 40 mg, po administered as two 20 mg immediate release tablets daily for 3 days during 10 hrs overnight fasting state measured after 3 day", "assay_type": "ADME, organism-based", "parameters": "dose 40 mg, route oral", "details": "in vivo, 72 h", "in_short": "as §1"}, "Plasma [17]": {"tested_on": "Plasma", "assay": "AUC in healthy human plasma assessed as metabolite BAY 78-1788 AUC at 40 mg, po administered as two 20 mg immediate release tablets daily for 3 days during 10 hrs overnight fasting state measured after 1 day", "assay_type": "ADME, organism-based", "parameters": "dose 40 mg, time < 10 hr, route oral", "details": "in vivo", "in_short": "as §2"}, "Plasma [18]": {"tested_on": "Plasma", "assay": "AUC in healthy human plasma assessed as metabolite BAY 78-1788 AUC at 40 mg, po administered as two 20 mg immediate release tablets daily for 3 days during 10 hrs overnight fasting state measured after 3 day", "assay_type": "ADME, organism-based", "parameters": "dose 40 mg, time < 10 hr, route oral", "details": "in vivo", "in_short": "as §2"}, "Plasma [19]": {"tested_on": "Plasma", "assay": "Tmax in healthy human plasma assessed as metabolite BAY 78-1788 Tmax at 40 mg, po administered as two 20 mg immediate release tablets daily for 3 days during 10 hrs overnight fasting state measured after 1 day", "assay_type": "ADME, organism-based", "details": "in vivo, 24 h", "in_short": "as §3"}, "Plasma [20]": {"tested_on": "Plasma", "assay": "Tmax in healthy human plasma assessed as metabolite BAY 78-1788 Tmax at 40 mg, po administered as two 20 mg immediate release tablets daily for 3 days during 10 hrs overnight fasting state measured after 3 day", "assay_type": "ADME, organism-based", "details": "in vivo, 72 h", "in_short": "as §3"}, "Plasma [21]": {"tested_on": "Plasma", "assay": "Half life in healthy human plasma assessed as metabolite BAY 78-1788 Half life at 40 mg, po administered as two 20 mg immediate release tablets daily for 3 days during 10 hrs overnight fasting state measured after 1 day", "assay_type": "ADME, organism-based", "details": "in vivo", "in_short": "as §1"}, "Plasma [22]": {"tested_on": "Plasma", "assay": "Half life in healthy human plasma assessed as metabolite BAY 78-1788 Half life at 40 mg, po administered as two 20 mg immediate release tablets daily for 3 days during 10 hrs overnight fasting state measured after 3 day", "assay_type": "ADME, organism-based", "details": "in vivo, 72 h", "in_short": "as §1"}, "Plasma [23]": {"tested_on": "Plasma", "assay": "Cmax in healthy human plasma assessed as metabolite BAY 78-1788 Cmax at 80 mg, po administered as four 20 mg immediate release tablets daily for 3 days during 10 hrs overnight fasting state measured after 1 day", "assay_type": "ADME, organism-based", "parameters": "dose 80 mg, route oral", "details": "in vivo, 24 h", "in_short": "as §1"}}}
{"smiles": "C[C@H]1[C@H](N2CCS(=O)(=O)CC2)O[C@@H]2O[C@]3(C)C[C@H](O)[C@H]4[C@H](C)CC[C@@H]1[C@@]24OO3", "values": [{"measurement": "Cmax", "setting": "Plasma [1]", "value": 66.5, "unit": "ng/mL"}, {"measurement": "AUC", "setting": "Plasma [2]", "value": 302.4, "unit": "ng·h/mL"}, {"measurement": "AUC", "setting": "Plasma [3]", "value": 263, "unit": "ng·h/mL"}, {"measurement": "Tmax", "setting": "Plasma [4]", "value": 2, "unit": "h"}, {"measurement": "Tmax", "setting": "Plasma [5]", "value": 2.5, "unit": "h"}, {"measurement": "t1/2", "setting": "Plasma [6]", "value": 1.59, "unit": "h"}, {"measurement": "t1/2", "setting": "Plasma [7]", "value": 1.44, "unit": "h"}, {"measurement": "Cmax", "setting": "Plasma [8]", "value": 108.9, "unit": "ng/mL"}, {"measurement": "AUC", "setting": "Plasma [9]", "value": 379.9, "unit": "ng·h/mL"}, {"measurement": "t1/2", "setting": "Plasma [10]", "value": 1.36, "unit": "h"}, {"measurement": "Ratio", "setting": "Plasma [11]", "value": 0.71}, {"measurement": "Ratio", "setting": "Plasma [12]", "value": 0.65}, {"measurement": "Ratio", "setting": "Plasma [13]", "value": 0.91}, {"measurement": "Ratio", "setting": "Plasma [14]", "value": 0.82}, {"measurement": "IC50", "setting": "Plasmodium falciparum", "value": 0.0257, "unit": "µg/mL"}, {"measurement": "Cmax", "setting": "Plasma [15]", "value": 40.6, "unit": "ng/mL"}, {"measurement": "Cmax", "setting": "Plasma [16]", "value": 36.4, "unit": "ng/mL"}, {"measurement": "AUC", "setting": "Plasma [17]", "value": 117.3, "unit": "ng·h/mL"}, {"measurement": "AUC", "setting": "Plasma [18]", "value": 115.1, "unit": "ng·h/mL"}, {"measurement": "Tmax", "setting": "Plasma [19]", "value": 1.75, "unit": "h"}, {"measurement": "Tmax", "setting": "Plasma [20]", "value": 2, "unit": "h"}, {"measurement": "t1/2", "setting": "Plasma [21]", "value": 1.31, "unit": "h"}, {"measurement": "t1/2", "setting": "Plasma [22]", "value": 1.28, "unit": "h"}, {"measurement": "Cmax", "setting": "Plasma [23]", "value": 87.2, "unit": "ng/mL"}]}
